Screening data as filed in PubChem BioAssay.
M1 antag: blocks human M1 muscarinic receptor. 360,000 compounds, 1.3% hits. CHO-K1 hM1, Fluo-8 calcium fluorescence, ACh EC80 antagonist. inhibition, % at 3 µM. AID 588852. P11229;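 active = percent inhibition above its own plate's cutoff, namely the mean of that plate's compound wells plus 3 SD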;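 also: peak over basal fluorescence ratio during 140 s after agonist addition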
Target sequence (P11229 whole entry, looked up): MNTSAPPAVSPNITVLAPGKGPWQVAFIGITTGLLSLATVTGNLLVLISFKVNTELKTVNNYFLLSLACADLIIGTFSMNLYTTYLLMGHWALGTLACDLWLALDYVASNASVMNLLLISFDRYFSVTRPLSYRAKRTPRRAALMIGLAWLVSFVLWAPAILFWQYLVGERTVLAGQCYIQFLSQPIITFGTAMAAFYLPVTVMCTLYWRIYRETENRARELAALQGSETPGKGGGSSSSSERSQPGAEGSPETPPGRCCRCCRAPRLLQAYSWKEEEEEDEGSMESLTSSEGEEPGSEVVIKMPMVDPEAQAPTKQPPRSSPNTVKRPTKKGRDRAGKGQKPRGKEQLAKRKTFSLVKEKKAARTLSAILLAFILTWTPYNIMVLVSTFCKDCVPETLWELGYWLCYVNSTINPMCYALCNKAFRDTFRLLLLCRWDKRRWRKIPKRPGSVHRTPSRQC
M5 antag: CHRM5 antagonism in calcium assay; P08912; 360,000 compounds, 0.59% hits; CHO-hM5 cells, Fluo-8 calcium fluorescence, ACh EC80; inhibition, % at 3 µM;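 active = inhibition above a per-plate cutoff, the mean of that plate's test compounds plus 3 SD, cut at about 27% in these data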
M1 PAM: positive allosteric modulators of human M1 muscarinic receptor | P11229 | CHO-K1 hM1, Fluo-8 calcium fluorescence, ACh EC20; 0% = ACh EC20, 100% = maximal ACh | activation, % at 3 µM | 360,000 compounds, 0.088% hits | AID 588819; in the data active = activation above about 19%, passing the limit was not always enough
CHRM1 agonist: human M1 muscarinic receptor agonism. P11229. CHO-K1 hM1, Fluo-8 calcium fluorescence, agonist mode; 0% DMSO, 100% acetylcholine EC100. activation, % at 3 µM. 360,000 compounds, 0.33% hits. AID 588814;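 active = activation above the run's mean compound activation plus 3 SD, cut at about 16% in these data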;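 also: peak over basal fluorescence ratio within a 140 s kinetic read after compound addition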
M5 ag: agonists of human muscarinic M5 receptor (CHRM5); P08912; CHO-K1 hM5 cells, Fluo-8 calcium fluorescence; 0% DMSO wells, 100% maximal acetylcholine response; activation, % at 3 µM; 360,000 compounds, 0.19% hits;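 active = activation above the run's mean over test compounds plus 3 SD, cut at about 23% in these data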;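 also: signal is peak over basal fluorescence ratio across the kinetic read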
CHRM5 PAM: potentiates acetylcholine response at human M5 receptor. P08912. CHO-K1 hM5, Fluo-8 calcium, ACh EC20 PAM; 0% = ACh EC20, 100% = ACh EC100. activation, % at 3 µM. 360,000 compounds, 0.3% hits. AID 624038;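 active = activation above the run cutoff, the mean activation of all test compounds plus 3 SD, cut at about 18% in these data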
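System: CHO-K1 cell line with stable human muscarinic M5 receptor expression | Also added: EC20 acetylcholine as agonist stimulus | Compound: One concentration, 3 µM final (nominal) | Timing: Fluo-8 loading 80 min at 37 °C plus 30 min room temperature | Measured by: Fluo-8 calcium dye fluorescence, kinetic read | Read-out basis: % activation, ACh-normalized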
Of the large screens only hits and unclear results are named; the others gave an inactive call. Compounds with a hit are over-represented: about 2.1% of the library has one in this group of screens.

Cc1ccc(OCC(=O)Nc2ccc3c(c2)C(=O)N(CCC(=O)O)C3=O)cc1	none
Cc1cc(C)c(NC(=O)CCCN2CCN(C)CC2)c(C)c1	none
CCOc1cc(/C=N\NC(=O)CC(=O)NCCc2ccccc2)ccc1O	M5 antag 29
O=C(CSc1nnc(CNC(=O)c2c(F)cccc2Cl)o1)Nc1ccccc1	none
COc1cc(C(CCN2CCCC(C)C2)c2c(OC)cc(OC)c3c2OC(=O)CC3c2ccc(N(C)C)cc2)cc(OC)c1OC (configuration not stated)	CHRM5 PAM 22
COC(=O)C(NC(=O)c1ccc(F)cc1)(Nc1ncc(S(=O)(=O)c2ccc([N+](=O)[O-])cc2)s1)C(F)(F)F (configuration not stated)	none
Cc1c(C(=O)N2CCN(c3ccccn3)CC2)oc2c1C(=O)CC(C)(C)C2	none
C[N+]1(CC(=O)OC2CCCCCCCCCCC2)CCCC1	M1 antag 69
Cc1cccc(NC(=O)CSc2nc3ccccc3c3nc(CCc4c(C)n[nH]c4C)nn23)c1	M1 antag 50.7
Cc1ccc(-c2csc(N3CCC(NS(=O)(=O)c4ccc5c(c4)OCCO5)CC3)n2)cc1	M1 antag 19, M5 antag 28
O=C(COC(=O)c1ccc2c(c1)OCCO2)Nc1ccc(F)cc1	none
N#Cc1ccc(OCCN2CCc3ccccc3C2)cc1	none
COc1cccc(-c2cc(NC=O)c3ncc(-c4ccc(OC)c(OC)c4)n3c2)c1	none
Cc1nc2ccccc2n1-c1ccccc1	none
CN1C(=O)c2ccc(N(C)C)cc2C1=O	none
Cc1ccc(-c2csc(=Nc3cccnc3)n2CCCn2ccnc2)cc1C	M1 antag 40.9
Cc1cc(C)c2c(n1)SCC(=O)N2CC(=O)Nc1ccc(C)c(C)c1	none
OC(CN1CCCC(C(F)(F)F)C1)c1ccccc1 (configuration not stated)	M1 PAM 34.0
COc1ccc(S(=O)(=O)N2CCCC2)cc1NC(=O)c1ccccc1F	none
O=C(Nc1ncc2c(n1)CC(c1ccc(Cl)cc1)CC2=O)c1ccco1 (configuration not stated)	none
Cn1c(-c2ccc3c(c2)OCO3)cnc1NCc1ccccc1Cl	M1 antag 94
CN(C)S(=O)(=O)c1cccc(NC(=O)CNc2cccc(S(=O)(=O)N3CCCCC3)c2)c1	none
Cc1cccn2c(=O)c(/C=N/O)c(N3CCCC3)nc12	none
CCCCN1C(=N)N([C@@H](CN2CCC[C@H]2CN2C(N)=NC[C@@H]2Cc2ccccc2)C(C)C)C[C@H]1Cc1ccccc1	M1 antag 59
CCn1c(SCc2ccccc2)nnc1-c1ccc(S(=O)(=O)N2CCCCC2)cc1	M1 antag 27
COCC(=O)n1nc(NCc2ccc(OC)cc2)nc1NCc1ccc(OC)cc1	none
COc1ccc(/C=C2\CN(Cc3ccccc3)C/C(=C\c3ccc(OC)c(O)c3)C2=O)cc1O	M1 antag 28, M5 antag 27
COc1cc(OC)c(C(=O)OCC(=O)c2cc(C)n(CC3CCCO3)c2C)cc1OC (configuration not stated)	none
Cc1onc(-c2c(Cl)cccc2Cl)c1C(=O)O/N=C(\C#N)c1c(Cl)cccc1Cl	none
O=C(COC(=O)c1cccnc1)Nc1cccc2ccccc12	none
O=S1(=O)CCC(NC(=S)Nc2ccc3ccccc3c2)C1 (configuration not stated)	none
Cc1c(N2C(=O)c3ccc(Br)cc3C2=O)c(=O)n(-c2ccccc2)n1C	M1 antag 73.8
CC(=O)N1CCN(c2ccc(NCc3ccc(C)s3)cc2)CC1	none
Cc1cccc(CN2C(=O)/C(=C\c3ccc(C(=O)NCCN4CCOCC4)cc3)Sc3ccccc32)c1	M1 antag 33, M5 antag 31
CCCCn1c2nc3ccccc3nc2c2c(=O)n(CCC)cnc21	none
CC(=O)Nc1ccc(Sc2ncccc2C(=O)Nc2ccc(OC(F)(F)F)cc2)cn1	M1 antag 64.2, M5 antag 56.9, CHRM1 agonist 65.8, M5 ag 75.9
O=C1c2ccccc2C(O)N1Cc1ccc2c(c1)OCO2 (configuration not stated)	M1 antag 28
C=CCN(C(=O)CN1CCCCC1)c1nc(-c2ccccc2)cs1	M1 antag 25
O=C(CCN1c2ccccc2Sc2ccccc21)OCc1nnc(-c2ccccc2)o1	none
CN(C)CC/C=C1\c2cc(Cl)ccc2Sc2cc(F)c(F)cc21	M1 antag 100, M5 antag 99
Cc1nnc(N/N=C\c2ccc(-c3cccc(C(=O)O)c3)o2)n1N	none
CCOc1cc(/C=C2\SC(=S)N(NS(=O)(=O)c3ccc(C)cc3)C2=O)ccc1O	none
CCn1nnnc1NCc1ccc(N2CCCC2)cc1	M1 antag 89.4
CCCCS(=O)(=O)c1sc2nc(C)cc(C)c2c1N	CHRM5 PAM 21.1
CN1CCC(Oc2ccccc2Sc2ccccc2)CC1	M1 antag 100, M5 antag 78
Cc1ccc(Nc2nc(NCc3cccs3)nc3ccsc23)c(C)c1	none
CCN1/C(=C/c2ccc3cc(C)ccc3[n+]2CC)Sc2cc(C)c(C)cc21	M1 antag 40, M5 antag 41
Cc1ccc(C)c(C(=O)CSc2n[nH]c(C(C)C)n2)c1	CHRM5 PAM 34
Cc1cc(N)n(-c2ccc([N+](=O)[O-])cc2)n1	CHRM5 PAM 20
Cc1ccc(S(=O)(=O)NCCC(=O)N2CCN(c3cccc(Cl)c3)CC2)cc1C	none
OC(CNCCc1ccc(C(F)(F)F)cc1)COC(c1ccccc1)c1ccccc1 (configuration not stated)	M1 antag 76
O=C(Nc1ccccc1)/C(=C/c1ccc(O)cc1)NC(=O)c1ccco1	none
O=C(COc1ccc(-c2ccccc2)cc1)NNC(=O)Nc1ccc(F)cc1F	CHRM5 PAM 43
Nc1nc(N2CCN(c3ccccc3)CC2)n[nH]1	none
CCN(CC)c1ccc2cc(C(=O)c3cccs3)c(=O)oc2c1	M1 antag 59.7, M5 antag 38.8, CHRM1 agonist 131.4, M5 ag 51.9
COc1cccc(CN2CCc3ccc(NC(=O)CCc4ccc(C)cc4)cc3C2)c1O	M1 antag 38
COC(=O)CNC(=O)c1c(-c2c(Cl)cccc2Cl)noc1C	none
O=C(CCc1nc2ccccc2c(=O)[nH]1)N1CCN(C/C=C/c2ccccc2)CC1	M5 antag 28
CCN1/C(=C/C=C/c2oc3ccc(-c4ccccc4)cc3[n+]2CC)Oc2ccc(-c3ccccc3)cc21	M1 antag 102.5, M5 antag 101.7, CHRM1 agonist 598.6, M5 ag active
